Results as given in ChEMBL document CHEMBL3861998, “Development of 6-arylcoumarins as nonsteroidal progesterone antagonists. Structure-activity relationships and fluorescence properties” (Bioorg Med Chem, 2016).

What was measured:
Progesterone receptor [1] = target: T1, Progesterone receptor (Homo sapiens, UniProt P06401); test: Antagonist activity at PR in human T47D cells assessed as inhibition of progesterone-induced alkaline phosphatase expression after 24 hrs by alkaline phopshatase assay; assay type: cell-based
T1 sequence (P06401 whole entry): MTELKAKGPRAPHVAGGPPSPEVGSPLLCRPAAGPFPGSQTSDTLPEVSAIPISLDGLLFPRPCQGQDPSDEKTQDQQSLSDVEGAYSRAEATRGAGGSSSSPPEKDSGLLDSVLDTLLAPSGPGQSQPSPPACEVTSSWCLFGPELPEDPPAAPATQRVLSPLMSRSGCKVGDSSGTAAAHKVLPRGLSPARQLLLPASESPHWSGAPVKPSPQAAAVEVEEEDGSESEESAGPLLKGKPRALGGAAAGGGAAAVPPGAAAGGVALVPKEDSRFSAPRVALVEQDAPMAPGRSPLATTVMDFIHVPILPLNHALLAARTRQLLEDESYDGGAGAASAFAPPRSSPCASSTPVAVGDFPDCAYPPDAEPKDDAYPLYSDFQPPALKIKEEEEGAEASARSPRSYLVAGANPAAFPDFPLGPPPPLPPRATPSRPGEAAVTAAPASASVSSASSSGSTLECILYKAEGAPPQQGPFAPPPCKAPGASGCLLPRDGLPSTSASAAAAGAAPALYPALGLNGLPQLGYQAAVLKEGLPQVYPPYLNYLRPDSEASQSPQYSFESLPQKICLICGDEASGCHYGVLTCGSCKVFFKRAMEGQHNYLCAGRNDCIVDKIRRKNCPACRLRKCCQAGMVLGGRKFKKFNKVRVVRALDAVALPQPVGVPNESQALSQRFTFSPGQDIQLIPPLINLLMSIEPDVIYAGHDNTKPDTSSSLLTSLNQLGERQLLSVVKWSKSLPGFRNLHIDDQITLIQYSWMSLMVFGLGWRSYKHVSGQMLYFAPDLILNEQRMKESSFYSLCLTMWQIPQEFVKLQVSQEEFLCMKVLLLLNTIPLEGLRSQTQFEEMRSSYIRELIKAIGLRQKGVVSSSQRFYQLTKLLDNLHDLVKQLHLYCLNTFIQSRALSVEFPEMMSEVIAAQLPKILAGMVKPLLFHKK
Summary of the method: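 T-47D cells seeded at 10^4 cells/well and incubated overnight at 37°C, 5% CO₂. Fresh medium with compound added for 24 h. Cells fixed in 1.8% formalin in PBS and washed. Substrate was 1 mg/mL p-nitrophenyl phosphate in diethanolamine buffer, pH 9.0, 2 mM MgCl₂, for 2 h at room temperature in the dark. Stopped with 1 M NaOH; absorbance read at 405 nm.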

Androgen receptor [2] = target: T2, Androgen receptor (Mus musculus, UniProt P19091); test: Antagonist activity at AR in mouse SC3 cells assessed as inhibition of dihydrotestosterone-induced cell growth 10^-5 to 10^-7 M measured after 3 days by CCK8 assay; assay type: cell-based; settings: sc-3, 72 h
T2 sequence (P19091 whole entry): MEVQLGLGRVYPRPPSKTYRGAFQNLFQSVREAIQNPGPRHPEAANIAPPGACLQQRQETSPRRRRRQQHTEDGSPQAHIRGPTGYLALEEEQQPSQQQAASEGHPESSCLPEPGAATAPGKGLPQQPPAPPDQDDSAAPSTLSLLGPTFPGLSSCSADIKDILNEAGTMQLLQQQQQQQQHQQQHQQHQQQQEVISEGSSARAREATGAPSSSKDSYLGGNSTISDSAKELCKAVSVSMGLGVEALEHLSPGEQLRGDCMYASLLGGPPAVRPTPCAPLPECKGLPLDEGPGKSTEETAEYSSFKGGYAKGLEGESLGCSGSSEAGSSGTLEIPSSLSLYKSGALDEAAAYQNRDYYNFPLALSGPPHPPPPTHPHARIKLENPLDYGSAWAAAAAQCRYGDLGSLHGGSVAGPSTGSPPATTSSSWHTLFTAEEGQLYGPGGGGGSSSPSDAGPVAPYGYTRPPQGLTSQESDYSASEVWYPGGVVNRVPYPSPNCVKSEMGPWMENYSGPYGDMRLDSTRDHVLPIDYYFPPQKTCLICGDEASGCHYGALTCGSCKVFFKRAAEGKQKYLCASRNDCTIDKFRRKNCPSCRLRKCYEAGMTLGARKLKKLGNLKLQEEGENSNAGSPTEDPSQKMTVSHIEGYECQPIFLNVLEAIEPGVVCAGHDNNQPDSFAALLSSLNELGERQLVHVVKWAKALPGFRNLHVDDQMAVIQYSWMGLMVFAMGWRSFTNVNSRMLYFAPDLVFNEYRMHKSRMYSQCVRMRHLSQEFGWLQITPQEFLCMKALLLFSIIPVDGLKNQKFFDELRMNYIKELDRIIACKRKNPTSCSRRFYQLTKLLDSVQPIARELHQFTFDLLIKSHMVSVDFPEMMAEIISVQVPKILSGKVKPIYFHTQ
Summary of the method: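 SC-3 cells maintained in MEMα with 2% FBS and 1 nM DHT, 37°C, 5% CO2. Seeded at 20,000 cells/mL in MEMα with 2% charcoal-stripped FBS and held 24 h. Serial dilutions of compound (DMSO control) added with 1 nM DHT, then 3 days at 37°C. WST-8 (CCK-8) added for 2 h, absorbance read at 450 nm. Triplicate or more.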

Progesterone receptor [3] = target: T1, Progesterone receptor; test: Displacement of [1,2,6,7-3H]progesterone from recombinant human GST-tagged PR-LBD (675 to 933 residues) expressed in baculovirus-infected insect cells measured after 24 hrs by liquid scintillation counting method
Summary of the method: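 Incubated with 4 nM [³H]progesterone and compound (final DMSO 3%) for 24 h at 4°C in the dark. Nonspecific binding set with 200-fold excess unlabeled progesterone. Free ligand removed with dextran/γ-globulin-coated charcoal, 5 min at 4°C, then centrifuged; supernatant counted by liquid scintillation. Duplicates.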

Mus musculus = species: Mus musculus; test: Cytotoxicity against mouse SC3 cells assessed as effect on cell growth at 10^-5 to 10^-7 M after 3 days by CCK8 assay; assay type: toxicity; settings: sc-3, 72 h
Summary of the method: (§1)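 SC-3 cells kept in MEMα with 2% FBS and 1 nM DHT at 37°C, 5% CO₂. Trypsinized, diluted to 20,000 cells/mL in MEMα with 2% charcoal-stripped FBS, seeded and held 24 h. Serial dilutions of compound or DMSO control added with 1 nM DHT. Incubated 3 days at 37°C. Cell number read by WST-8 (CCK-8), 2 h, absorbance at 450 nm. Triplicate or more.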

Glucocorticoid receptor = target: T3, Glucocorticoid receptor (Homo sapiens, UniProt P04150); test: Displacement of [3H]dexamethasone from human GR measured after 18 hrs by scintillation counting method
T3 sequence (P04150 whole entry): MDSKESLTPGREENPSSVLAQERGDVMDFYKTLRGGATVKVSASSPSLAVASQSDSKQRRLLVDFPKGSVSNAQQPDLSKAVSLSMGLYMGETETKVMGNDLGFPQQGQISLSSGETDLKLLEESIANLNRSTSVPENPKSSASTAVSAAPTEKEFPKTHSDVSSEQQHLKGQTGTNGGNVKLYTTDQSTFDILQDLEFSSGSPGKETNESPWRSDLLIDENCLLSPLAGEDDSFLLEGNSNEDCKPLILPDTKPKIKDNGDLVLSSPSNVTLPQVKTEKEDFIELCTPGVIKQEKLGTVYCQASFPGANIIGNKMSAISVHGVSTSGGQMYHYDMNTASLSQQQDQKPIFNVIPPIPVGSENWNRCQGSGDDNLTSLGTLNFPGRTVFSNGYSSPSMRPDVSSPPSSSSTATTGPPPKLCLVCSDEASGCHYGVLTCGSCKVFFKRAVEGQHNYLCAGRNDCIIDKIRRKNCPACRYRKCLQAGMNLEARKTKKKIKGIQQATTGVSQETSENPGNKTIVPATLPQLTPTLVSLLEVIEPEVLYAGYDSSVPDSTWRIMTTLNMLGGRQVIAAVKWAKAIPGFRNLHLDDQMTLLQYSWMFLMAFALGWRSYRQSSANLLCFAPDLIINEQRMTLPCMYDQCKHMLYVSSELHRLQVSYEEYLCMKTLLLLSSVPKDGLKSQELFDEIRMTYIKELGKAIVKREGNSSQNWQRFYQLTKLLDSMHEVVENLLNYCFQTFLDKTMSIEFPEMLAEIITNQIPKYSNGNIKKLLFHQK
Summary of the method: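 hGR at 1.25 nM final in 50 mM KH₂PO₄ pH 7.4 with 10 mM sodium molybdate and 1 mM DTT. Incubated with 10^-9 M [³H]dexamethasone and compounds at 10^-7 to 10^-5 M, 0.4% DMSO, for 18 h. Nonspecific binding set with 10^-5 M triamcinolone acetonide. Bound ligand collected by vacuum filtration on glass-fiber filters and counted. Duplicates.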

Androgen receptor [4] = target: T2, Androgen receptor; test: Antagonist activity at AR in mouse SC3 cells assessed as inhibition of dihydrotestosterone-induced cell growth at 10^-5 M measured after 3 days by CCK8 assay; assay type: cell-based; settings: sc-3, 72 h, 10 µM; summary of the method: as §1

SMILES	IC50 (Progesterone receptor [1]) [µM]	also measured
N#Cc1ccc(-c2ccc3oc(=O)ccc3c2)s1	0.14	–
CC(C)(O)C(=O)Nc1ccc([N+](=O)[O-])c(C(F)(F)F)c1 [HYDROXYFLUTAMIDE]	–	inhibition (INH) (Androgen receptor [2]): Active
CCCCCCn1c(C#N)ccc1-c1ccc2oc(=O)ccc2c1	0.034	IC50 (Progesterone receptor [3]): 0.16 µM
N#Cc1ccc(-c2ccc3oc(=O)ccc3c2)n1Cc1ccc(F)cc1	0.21	–
N#Cc1ccc(-c2ccc3oc(=O)ccc3c2)n1Cc1c(F)c(F)c(F)c(F)c1F	0.19	–
COc1cc2oc(=O)cc(C)c2cc1-c1ccc(C#N)n1Cc1ccccc1	0.23	–
COc1cc2oc(=O)cc(C)c2cc1-c1ccc(C#N)n1C	0.024	IC50 (Progesterone receptor [3]): 0.99 µM; Activity (Mus musculus): Non-Toxic; inhibition (INH) (Androgen receptor [2]): Active
Cc1ccsc1-c1ccc2oc(=O)ccc2c1	0.15	–
Cc1ccc(-c2ccc3oc(=O)ccc3c2)s1	0.44	–
O=c1ccc2cc(-c3sccc3Cl)ccc2o1	0.23	–
COc1cc2oc(=O)cc(C)c2cc1-c1ccc(C#N)n1Cc1ccc(C#N)cc1	0.48	–
CCn1c(C#N)ccc1-c1ccc2oc(=O)ccc2c1	0.22	–
CCN(CC)c1cc2oc(=O)ccc2cc1-c1ccc(C#N)n1CC#N	0.85	–
CCN(CC)c1cc2oc(=O)ccc2cc1-c1ccc(C#N)n1Cc1ccccc1	0.58	–
CCCCCCn1c(C#N)ccc1-c1cc2c(C)cc(=O)oc2cc1OC	0.18	–
N#Cc1ccc(-c2ccc3oc(=O)ccc3c2)n1Cc1ccc2ccccc2c1	0.29	–

SMILES	IC50 (Progesterone receptor [1]) [µM]	also measured
COc1cc2oc(=O)cc(C)c2cc1-c1ccc(C#N)n1Cc1ccc(F)cc1	0.57	–
CCN(CC)c1cc2oc(=O)ccc2cc1-c1ccc(C#N)n1C	0.24	IC50 (Glucocorticoid receptor): 10 µM; inhibition (INH) (Androgen receptor [4]): Active; IC50 (Progesterone receptor [3]): 1.36 µM; Activity (Mus musculus): Non-Toxic
COc1cc2oc(=O)cc(C)c2cc1-c1ccc(C#N)[nH]1	0.26	–
Cc1cc(=O)oc2cc(O)c(-c3ccc(C#N)n3C)cc12	0.3	IC50 (Progesterone receptor [3]): 15.7 µM
CCN(CC)c1cc2oc(=O)ccc2cc1-c1ccc(C#N)[nH]1	0.12	–
N#CCn1c(C#N)ccc1-c1ccc2oc(=O)ccc2c1	15.8	–
CCN(CC)c1cc2oc(=O)ccc2cc1-c1ccc(C#N)n1CC	0.25	–
N#Cc1ccc(-c2ccc3oc(=O)ccc3c2)n1Cc1ccccc1	0.056	IC50 (Progesterone receptor [3]): 0.79 µM
N#Cc1ccc(-c2ccc3oc(=O)ccc3c2)n1CC1CCCCC1	0.031	–
CC(=O)c1ccc(-c2ccc3oc(=O)ccc3c2)s1	0.24	–
N#Cc1ccc(-c2ccc3oc(=O)ccc3c2)[nH]1	0.14	–
COc1cc2oc(=O)cc(C)c2cc1-c1ccc(C#N)n1CC1CCCCC1	0.55	–
N#Cc1ccc(Cn2c(C#N)ccc2-c2ccc3oc(=O)ccc3c2)cc1	0.29	–
CCn1c(C#N)ccc1-c1cc2c(C)cc(=O)oc2cc1OC	0.038	–
N#Cc1ccc(-c2ccc3oc(=O)ccc3c2)n1Cc1cc(F)cc(F)c1	0.16	–
N#Cc1ccc(-c2ccc3oc(=O)ccc3c2)n1Cc1ccc([N+](=O)[O-])cc1	0.45	–
